Measurements taken from ChEMBL document CHEMBL4665627 (Eur J Med Chem, 2019).
≈ marks a conversion by molar mass, not a printed value. Calls of active or inactive are those of the source. The calls are words filed in the database; no cut-off is given here.

Tests used:
[1] = test system: Pseudomonas aeruginosa; test: Antibacterial activity against Pseudomonas aeruginosa assessed as inhibition of bacterial growth after 24 hrs by CLSI protocol based two fold serial dilution method; type: functional
Method in brief: (§1)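 Two-fold serial broth dilution in 96-well plates following CLSI; MIC (mM) taken as the lowest concentration giving complete growth inhibition; MIC values from three independent experiments.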

[2] = test system: Escherichia coli; test: Antibacterial activity against Escherichia coli assessed as inhibition of bacterial growth after 24 hrs by CLSI protocol based two fold serial dilution method; type: functional; method in brief: as §1
[3] = test system: Staphylococcus aureus; test: Antibacterial activity against Staphylococcus aureus ATCC 29213 assessed as inhibition of bacterial growth after 24 hrs by CLSI protocol based two fold serial dilution method; type: functional
[4] = test system: Acinetobacter baumannii; test: Antibacterial activity against Acinetobacter baumannii assessed as inhibition of bacterial growth after 24 hrs by CLSI protocol based two fold serial dilution method; type: functional; method in brief: as §1
[5] = test system: Escherichia coli; test: Antibacterial activity against Escherichia coli ATCC 25922 assessed as inhibition of bacterial growth after 24 hrs by CLSI protocol based two fold serial dilution method; type: functional; method in brief: as §1
[6] = test system: Pseudomonas aeruginosa; test: Antibacterial activity against Pseudomonas aeruginosa ATCC 27853 assessed as inhibition of bacterial growth after 24 hrs by CLSI protocol based two fold serial dilution method; type: functional; method in brief: as §1
[7] = test system: Enterococcus faecalis; test: Antibacterial activity against Enterococcus faecalis assessed as inhibition of bacterial growth after 24 hrs by CLSI protocol based two fold serial dilution method; type: functional; method in brief: as §1
[8] = test system: Staphylococcus aureus; test: Antibacterial activity against methicillin-resistant Staphylococcus aureus N315 assessed as inhibition of bacterial growth after 24 hrs by CLSI protocol based two fold serial dilution method; type: functional
[9] = test system: Staphylococcus aureus; test: Antibacterial activity against Staphylococcus aureus ATCC 25923 assessed as inhibition of bacterial growth after 24 hrs by CLSI protocol based two fold serial dilution method; type: functional; method in brief: as §1
[10] = test system: Klebsiella pneumoniae; test: Antibacterial activity against Klebsiella pneumoniae assessed as inhibition of bacterial growth after 24 hrs by CLSI protocol based two fold serial dilution method; type: functional; method in brief: as §1
[11] = test system: Staphylococcus aureus; test: Antibacterial activity against Staphylococcus aureus assessed as inhibition of bacterial growth after 24 hrs by CLSI protocol based two fold serial dilution method; type: functional; method in brief: as §1
[12] = test system: Klebsiella pneumoniae; test: Antibacterial activity against Klebsiella pneumoniae measured every 24 hrs after several passages by serial dilution method; type: functional, organism-based
[13] = Inhibition of Saccharomyces cerevisiae CGMCC 2.145 chitin synthase using GlcNAc and UDP-GlcNAc as substrate incubated for 60 mins by microplate reader analysis
Method in brief: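 Chitin synthase IC50 determined from concentration–inhibition curves.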

[14] = test system: Saccharomyces cerevisiae; test: Inhibition of Saccharomyces cerevisiae CGMCC 2.145 chitin synthase at 300 ug/ml using GlcNAc and UDP-GlcNAc as substrate incubated for 60 mins by microplate reader analysis relative to control; conditions: dose 300.0 µg/ml
Method in brief: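 Chitin synthase inhibition ratio measured at 300 µg/mL test compound, relative to untreated control.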

[15] = test system: Aspergillus fumigatus; test: Antifungal activity against Aspergillus fumigatus assessed as inhibition of fungal growth after 24 hrs by CLSI protocol based two fold serial dilution method; type: functional; method in brief: as §1
[16] = test system: Candida parapsilosis; test: Antifungal activity against Candida parapsilosis ATCC 22019 assessed as inhibition of fungal growth after 24 hrs by CLSI protocol based two fold serial dilution method; type: functional; conditions: Lodderomyces parapsilosis; method in brief: as §1
[17] = test system: Candida albicans; test: Antifungal activity against Candida albicans ATCC 90023 assessed as inhibition of fungal growth after 24 hrs by CLSI protocol based two fold serial dilution method; type: functional; method in brief: as §1
[18] = test system: Candida tropicalis; test: Antifungal activity against Candida tropicalis assessed as inhibition of fungal growth after 24 hrs by CLSI protocol based two fold serial dilution method; type: functional; method in brief: as §1
[19] = test system: Candida albicans; test: Antifungal activity against Candida albicans assessed as inhibition of fungal growth after 24 hrs by CLSI protocol based two fold serial dilution method; type: functional; method in brief: as §1

Compound	MIC [1] [µM]	MIC [2] [µM]	MIC [3] [µM]	MIC [4] [µM]	MIC [5] [µM]	MIC [6] [µM]	MIC [7] [µM]	MIC [8] [µM]	MIC [9] [µM]	MIC [10] [µM]	MIC [11] [µM]	Activity [12]	IC50 [13] [µM]	inhibition [14] [%]	MIC [15] [µM]	MIC [16] [µM]	MIC [17] [µM]	MIC [18] [µM]	MIC [19] [µM]
CCn1cc(C(=O)O)c(=O)c2cc(F)c(N3CCNCC3)cc21 [NORFLOXACIN]	6 (≈ 1.92 µg/mL)	50 (≈ 16 µg/mL)	6 (≈ 1.92 µg/mL)	25 (≈ 7.98 µg/mL)	25 (≈ 7.98 µg/mL)	2 (≈ 0.639 µg/mL)	13 (≈ 4.15 µg/mL)	25 (≈ 7.98 µg/mL)	3 (≈ 0.958 µg/mL)	13 (≈ 4.15 µg/mL)	2 (≈ 0.639 µg/mL)	inactive	–	–	–	–	–	–	–
NC(=O)OC[C@H](O)[C@@H](O)[C@H](N)C(=O)N[C@H](C(=O)O)[C@H]1O[C@@H](n2cc(CO)c(=O)[nH]c2=O)[C@H](O)[C@@H]1O [POLYOXIN B]	–	–	–	–	–	–	–	–	–	–	–	–	120	81	–	–	–	–	–
CCn1cc(-c2csc(N)n2)c(=O)c2cc(F)c(N3CCN(Cc4ccc(Cl)cc4)CC3)cc21	257 (≈ 128 µg/mL)	32 (≈ 15.9 µg/mL)	64 (≈ 31.9 µg/mL)	32 (≈ 15.9 µg/mL)	32 (≈ 15.9 µg/mL)	32 (≈ 15.9 µg/mL)	16 (≈ 7.97 µg/mL)	16 (≈ 7.97 µg/mL)	16 (≈ 7.97 µg/mL)	129 (≈ 64.2 µg/mL)	64 (≈ 31.9 µg/mL)	–	320	56.2	515 (≈ 256 µg/mL)	16 (≈ 7.97 µg/mL)	64 (≈ 31.9 µg/mL)	32 (≈ 15.9 µg/mL)	32 (≈ 15.9 µg/mL)
